The source made the active and inactive calls. The calls are words filed in the database; no cut-off is given here.
Legend:
Rattus norvegicus [1] = species: Rattus norvegicus; assay: Compound was evaluated for inhibition of binding of [3H]dopamine to rat caudate tissue.; assay type: functional, organism-based
Rattus norvegicus [2] = species: Rattus norvegicus; assay: Compound was evaluated for inhibition of binding of [3H]spiroperidol to rat caudate tissue.; assay type: functional, organism-based
Felis catus [3] = assay: Compound was evaluated for the inhibition of the cardioaccelerator nerve of the cat at a dose 4 umol/kg (n = 3); assay type: functional
In short: (§1)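 Cats were anaesthetised with pentobarbital sodium (30 mg/kg) injected into the thoracic cavity. The right cardioaccelerator nerve was isolated and stimulated through bipolar platinum electrodes at 2 Hz, 2-ms pulses and supramaximal voltage, usually for 30 s. Arterial pressure was recorded from the right femoral artery, and heart rate by cardiotachometer. The highest dose tested was 4 µmol/kg, with n = 3.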

Felis catus [4] = assay: Compound was evaluated for the inhibition of the cardioaccelerator nerve of the cat; I - inactive at a dose 4 umol/kg (n = 3); assay type: functional, organism-based; in short: as §1
Felis catus [5] = assay: Compound was evaluated for the inhibition of the cardioaccelerator nerve of the cat at a dose 4 umol/kg; assay type: functional; in short: as §1

| SMILES | IC50 (Rattus norvegicus [1]) [µM] | IC50 (Rattus norvegicus [2]) [µM] | ED50 (Felis catus [3]) [µmol/kg] | ED50 (Felis catus [4]) | ED50 (Felis catus [5]) [µmol/kg] |
| --- | --- | --- | --- | --- | --- |
| Oc1cc(O)c2c(c1)[C@@H]1CCCN[C@H]1CC2 | 1 | 25 |  |  |  |
| CN1CCc2cccc3c2[C@H]1Cc1ccc(O)c(O)c1-3 [APOMORPHINE] |  | 1.1 | 0.022 |  |  |
| CCN1CCC[C@@H]2Cc3c(O)cc(O)cc3C[C@H]21 | 0.44 | 32 |  | inactive |  |
| Oc1cc(O)c2c(c1)C[C@H]1NCCC[C@@H]1C2 | 12.8 | 264 |  | inactive |  |
| CCN1CCC[C@H]2c3cc(O)cc(O)c3CC[C@H]21 | 0.43 | 10 |  |  | > 4 |
| CCN1CCC[C@@H]2c3cc(O)cc(O)c3CC[C@H]21 | 0.09 | 2.4 | 0.0021 |  |  |
| Oc1cc(O)c2c(c1)[C@@H]1CCCN[C@@H]1CC2 | 11.1 | 113 |  |  |  |
| CCCN1CCC[C@@H]2c3cc(O)cc(O)c3CC[C@H]21 | 0.04 | 1 | 0.0047 |  |  |
| CCCN1CCC[C@H]2c3cc(O)cc(O)c3CC[C@H]21 | 1.7 | 11 |  |  | > 4 |
| CCCN1CCC[C@@H]2Cc3c(O)cc(O)cc3C[C@H]21 | 0.37 | 15 | 1.74 |  |  |

From ChEMBL document CHEMBL1122567, “Conformationally restricted congeners of dopamine derived from octahydrobenzo[g]quinoline and octahydrobenzo[f]quinoline” (J Med Chem, 1984)
